Assay results published in ChEMBL document CHEMBL2434944, “Novel acetamidothiazole derivatives: synthesis and in vitro anticancer evaluation” (Eur J Med Chem, 2013).
pKi: −log10 of the molar value.

What was measured:
[1] = Growth inhibition of human Hs 578T cells assessed as cell growth at 10^-5 M after 48 hrs by sulforhodamine B assay relative to control; format: functional; settings: read-out: Activity
Procedure, shortened: (§1)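 NCI-60 single-dose screen at 10^-5 M. Cells grown in RPMI 1640 with 5% FBS and 2 mM L-glutamine, plated at 5,000–40,000 cells/well according to doubling time, and preincubated 24 h at 37°C, 5% CO2. Compound dissolved in DMSO and added. Exposure 48 h. Adherent cells fixed with cold TCA (10% final), suspension cells with 16% final TCA. Read-out is 0.4% SRB staining, dye solubilised in 10 mM Tris, absorbance at 515 nm. Percent growth is calculated against the time-zero plate and untreated control.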

K562 = assay: Growth inhibition of human K562 cells assessed as cell growth at 10^-5 M after 48 hrs by sulforhodamine B assay relative to control; format: functional; settings: K562, 48 h, read-out: Activity; procedure, shortened: as §1
[2] = target: Mitogen-activated protein kinase 1 (Homo sapiens, UniProt P28482); assay: Inhibition of human MAPK1
Sequence of Mitogen-activated protein kinase 1 (P28482 whole entry): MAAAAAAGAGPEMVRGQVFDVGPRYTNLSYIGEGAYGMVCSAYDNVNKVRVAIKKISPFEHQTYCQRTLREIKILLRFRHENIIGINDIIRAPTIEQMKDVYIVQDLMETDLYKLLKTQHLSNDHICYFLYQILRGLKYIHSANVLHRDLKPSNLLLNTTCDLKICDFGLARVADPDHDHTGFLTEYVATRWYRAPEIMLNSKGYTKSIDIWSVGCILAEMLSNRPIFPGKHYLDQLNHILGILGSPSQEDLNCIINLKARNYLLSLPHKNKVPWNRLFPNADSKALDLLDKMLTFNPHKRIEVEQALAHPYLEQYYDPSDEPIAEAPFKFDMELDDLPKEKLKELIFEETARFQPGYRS

[3] = Growth inhibition of human NCI-ADR-RES cells assessed as cell growth at 10^-5 M after 48 hrs by sulforhodamine B assay relative to control; format: functional; settings: read-out: Activity; procedure, shortened: as §1
UO-31 = assay: Growth inhibition of human UO31 cells assessed as cell growth at 10^-5 M after 48 hrs by sulforhodamine B assay relative to control; format: functional; settings: UO-31, 48 h, read-out: Activity
Procedure, shortened: (§2)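 NCI-60 single-dose screen, 10^-5 M final. Cells grown in RPMI 1640 with 5% FBS and 2 mM L-glutamine, seeded at 5,000–40,000 cells/well by doubling time. Preincubated 24 h at 37°C, 5% CO2. Compound in DMSO, diluted in medium with gentamicin, then 48 h exposure. Fixed with cold TCA, SRB stained, A515 read. Percent growth vs untreated control, time-zero plate corrected.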

SK-OV-3 = assay: Growth inhibition of human SKOV3 cells assessed as cell growth at 10^-5 M after 48 hrs by sulforhodamine B assay relative to control; format: functional; settings: SK-OV-3, 48 h, read-out: Activity; procedure, shortened: as §1
HT-29 = assay: Growth inhibition of human HT-29 cells assessed as cell growth at 10^-5 M after 48 hrs by sulforhodamine B assay relative to control; format: functional; settings: HT-29, 48 h, read-out: Activity; procedure, shortened: as §1
786-0 = assay: Growth inhibition of human 786-0 cells assessed as cell growth at 10^-5 M after 48 hrs by sulforhodamine B assay relative to control; format: functional; settings: 786-0, 48 h, read-out: Activity; procedure, shortened: as §1
HCT-116 = assay: Growth inhibition of human HCT116 cells assessed as cell growth at 10^-5 M after 48 hrs by sulforhodamine B assay relative to control; format: functional; settings: HCT-116, 48 h, read-out: Activity; procedure, shortened: as §1
RXF 393 = assay: Growth inhibition of human RXF393 cells assessed as cell growth at 10^-5 M after 48 hrs by sulforhodamine B assay relative to control; format: functional; settings: RXF 393, 48 h, read-out: Activity; procedure, shortened: as §1
OVCAR-8 = assay: Growth inhibition of human OVCAR8 cells assessed as cell growth at 10^-5 M after 48 hrs by sulforhodamine B assay relative to control; format: functional; settings: OVCAR-8, 48 h, read-out: Activity; procedure, shortened: as §1
PC-3 = assay: Growth inhibition of human PC3 cells assessed as cell growth at 10^-5 M after 48 hrs by sulforhodamine B assay relative to control; format: functional; settings: PC-3, 48 h, read-out: Activity; procedure, shortened: as §1
BT-549 = assay: Growth inhibition of human BT549 cells assessed as cell growth at 10^-5 M after 48 hrs by sulforhodamine B assay relative to control; format: functional; settings: BT-549, 48 h, read-out: Activity; procedure, shortened: as §1
A549 = assay: Growth inhibition of human A549 cells assessed as cell growth at 10^-5 M after 48 hrs by sulforhodamine B assay relative to control; format: functional; settings: A549, 48 h, read-out: Activity; procedure, shortened: as §1
IGROV-1 = assay: Growth inhibition of human IGROV1 cells assessed as cell growth at 10^-5 M after 48 hrs by sulforhodamine B assay relative to control; format: functional; settings: IGROV-1, 48 h, read-out: Activity; procedure, shortened: as §1
[4] = Growth inhibition of human HCC2998 cells assessed as cell growth at 10^-5 M after 48 hrs by sulforhodamine B assay relative to control; format: functional; settings: HCC 2998, 48 h, read-out: Activity; procedure, shortened: as §1
SF-268 = assay: Growth inhibition of human SF268 cells assessed as cell growth at 10^-5 M after 48 hrs by sulforhodamine B assay relative to control; format: functional; settings: SF-268, 48 h, read-out: Activity; procedure, shortened: as §1
T47D = assay: Growth inhibition of human T47D cells assessed as cell growth at 10^-5 M after 48 hrs by sulforhodamine B assay relative to control; format: functional; settings: read-out: Activity; procedure, shortened: as §2
Vitamin D3 receptor = target: T1, Vitamin D3 receptor (Homo sapiens, UniProt P11473); assay: Inhibition of human vitamin D3 receptor
T1 sequence (P11473 whole entry): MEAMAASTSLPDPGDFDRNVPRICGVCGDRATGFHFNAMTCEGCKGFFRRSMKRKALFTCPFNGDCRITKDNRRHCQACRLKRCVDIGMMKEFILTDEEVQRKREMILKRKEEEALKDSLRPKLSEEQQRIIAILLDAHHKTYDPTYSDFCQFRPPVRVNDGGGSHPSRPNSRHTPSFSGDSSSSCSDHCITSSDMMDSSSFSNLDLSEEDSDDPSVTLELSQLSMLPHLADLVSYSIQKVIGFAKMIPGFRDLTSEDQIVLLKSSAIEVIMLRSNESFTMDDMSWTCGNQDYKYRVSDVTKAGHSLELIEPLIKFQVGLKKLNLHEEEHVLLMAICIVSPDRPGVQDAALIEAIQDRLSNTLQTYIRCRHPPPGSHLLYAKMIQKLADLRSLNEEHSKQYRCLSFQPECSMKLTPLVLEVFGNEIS

CCRF-CEM = assay: Growth inhibition of human CCRF-CEM cells assessed as cell growth at 10^-5 M after 48 hrs by sulforhodamine B assay relative to control; format: functional; settings: read-out: Activity; procedure, shortened: as §1
[5] = target: Proto-oncogene tyrosine-protein kinase Src (Homo sapiens, UniProt P12931); assay: Inhibition of human SRC
Sequence of Proto-oncogene tyrosine-protein kinase Src (P12931 2-536 limits assumed): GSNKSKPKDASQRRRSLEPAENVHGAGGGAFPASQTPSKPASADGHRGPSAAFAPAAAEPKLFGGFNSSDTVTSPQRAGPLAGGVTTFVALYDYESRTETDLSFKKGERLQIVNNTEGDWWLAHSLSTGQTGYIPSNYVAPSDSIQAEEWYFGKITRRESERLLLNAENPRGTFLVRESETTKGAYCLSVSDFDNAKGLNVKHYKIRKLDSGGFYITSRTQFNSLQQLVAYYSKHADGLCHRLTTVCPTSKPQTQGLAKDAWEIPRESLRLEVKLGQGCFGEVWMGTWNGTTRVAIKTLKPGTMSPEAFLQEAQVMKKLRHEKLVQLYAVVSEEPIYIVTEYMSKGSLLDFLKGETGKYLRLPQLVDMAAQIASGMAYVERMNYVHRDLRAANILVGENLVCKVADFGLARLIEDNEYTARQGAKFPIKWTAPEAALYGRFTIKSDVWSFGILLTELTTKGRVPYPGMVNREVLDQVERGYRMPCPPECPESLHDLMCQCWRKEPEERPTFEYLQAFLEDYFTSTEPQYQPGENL

SNB-19 = assay: Growth inhibition of human SNB19 cells assessed as cell growth at 10^-5 M after 48 hrs by sulforhodamine B assay relative to control; format: functional; settings: SNB-19, 48 h, read-out: Activity; procedure, shortened: as §1
HOP-92 = assay: Growth inhibition of human HOP92 cells assessed as cell growth at 10^-5 M after 48 hrs by sulforhodamine B assay relative to control; format: functional; settings: HOP-92, 48 h, read-out: Activity; procedure, shortened: as §1
RPMI-8226 = assay: Growth inhibition of human RPMI8226 cells assessed as cell growth at 10^-5 M after 48 hrs by sulforhodamine B assay relative to control; format: functional; settings: RPMI-8226, 48 h, read-out: Activity; procedure, shortened: as §1
OVCAR-3 = assay: Growth inhibition of human OVCAR3 cells assessed as cell growth at 10^-5 M after 48 hrs by sulforhodamine B assay relative to control; format: functional; settings: OVCAR-3, 48 h, read-out: Activity; procedure, shortened: as §1
COLO 205 = assay: Growth inhibition of human COLO205 cells assessed as cell growth at 10^-5 M after 48 hrs by sulforhodamine B assay relative to control; format: functional; settings: COLO 205, 48 h, read-out: Activity; procedure, shortened: as §1

Row | Compound | growth at 10 µM [1] | growth at 10 µM (K562) | pKi [2] | growth at 10 µM [3] | growth at 10 µM (UO-31) | growth at 10 µM (SK-OV-3) | growth at 10 µM (HT-29) | growth at 10 µM (786-0) | growth at 10 µM (HCT-116) | growth at 10 µM (RXF 393) | growth at 10 µM (OVCAR-8) | growth at 10 µM (PC-3) | growth at 10 µM (BT-549) | growth at 10 µM (A549) | growth at 10 µM (IGROV-1) | growth at 10 µM [4] | growth at 10 µM (SF-268) | growth at 10 µM (T47D) | pKi (Vitamin D3 receptor) | growth at 10 µM (CCRF-CEM) | further results
1 | Cc1ccc(-c2csc(=N)n2CC(=O)N2CCN(c3ccccc3)CC2)cc1 | 88.2% | 100% | 5.68 | 92.6% | 78.8% | 89.2% | 111% | 101% | 103% | 97.3% | 92.9% | 82.1% | 92.6% | 97.7% | 93.2% | 104% | 105% | 78% | 5.99 | 103% | pKi [5]: 4.87; growth at 10 µM (SNB-19): 96.6%; growth at 10 µM (HOP-92): 69.2%; growth at 10 µM (RPMI-8226): 92.4%; growth at 10 µM (OVCAR-3): 95.4%; growth at 10 µM (COLO 205): 109%
2 | N=c1scc(-c2ccc(Cl)cc2)n1CC(=O)N1CCN(c2ccccc2)CC1 | 106% | 84.8% | 6.30 | 98% | 91% | 109% | 92.9% | 97.9% | 101% | 98.8% | 97.8% | 81.8% | 102% | 84.8% | 101% | 95.6% | 105% | 88.9% | 5.51 | 96.2% | pKi [5]: 5.72; growth at 10 µM (SNB-19): 100%; growth at 10 µM (HOP-92): 76.1%; growth at 10 µM (RPMI-8226): 83.4%; growth at 10 µM (OVCAR-3): 113%; growth at 10 µM (COLO 205): 105%
3 | N=c1scc(-c2ccccc2)n1CC(=O)N1CCN(c2ccccc2)CC1 | 96.5% | 103% | 5.76 | 86.5% | 58% | 94.5% | 106% | 104% | 107% | 107% | 94.7% | 72.3% | 95.5% | 90.3% | 98.9% | 100% | 101% | 91.2% | 5.80 | 95.8% | pKi [5]: 4.85; growth at 10 µM (SNB-19): 98.6%; growth at 10 µM (HOP-92): 59%; growth at 10 µM (RPMI-8226): 92.1%; growth at 10 µM (OVCAR-3): 109%; growth at 10 µM (COLO 205): 102%
4 | CC(=O)N1CCN(C(=O)Cn2c(-c3ccc(C)cc3)csc2=N)CC1 | 105% | 84.3% | 5.65 | 93% | 83.1% | 103% | 105% | 98.8% | 85.9% | 94.8% | 98.4% | 65.2% | 104% | 83.4% | 103% | 101% | 101% | 73.4% | 5.55 | 88.2% | pKi [5]: 4.82; growth at 10 µM (SNB-19): 100%; growth at 10 µM (HOP-92): 60.9%; growth at 10 µM (RPMI-8226): 82.3%; growth at 10 µM (OVCAR-3): 108%; growth at 10 µM (COLO 205): 106%
5 | CC(=O)N1CCN(C(=O)Cn2c(-c3ccc(Cl)cc3)csc2=N)CC1 | 104% | 72% | 6.11 | 95.5% | 89.1% | 92.4% | 85.8% | 94.4% | 93% | 100% | 91.2% | 81.6% | 89.9% | 75.9% | 100% | 98.9% | 95.1% | 79% | 5.64 | 92.3% | pKi [5]: 4.83; growth at 10 µM (SNB-19): 84.2%; growth at 10 µM (HOP-92): 82%; growth at 10 µM (RPMI-8226): 73.3%; growth at 10 µM (OVCAR-3): 97.7%; growth at 10 µM (COLO 205): 97%
6 | Cc1ccc(-c2csc(=N)n2CC(=O)N2CCN(C)CC2)cc1 | 101% | 82.9% | 5.72 | 93.1% | 83.1% | 111% | 110% | 101% | 104% | 93.1% | 99.5% | 68.4% | 115% | 86.8% | 111% | 103% | 96.7% | 81.6% | 4.77 | 87.1% | pKi [5]: 5.33; growth at 10 µM (SNB-19): 99.8%; growth at 10 µM (HOP-92): 62.8%; growth at 10 µM (RPMI-8226): 83.5%; growth at 10 µM (OVCAR-3): 108%; growth at 10 µM (COLO 205): 106%
7 | CC(=O)N1CCN(C(=O)Cn2c(-c3ccccc3)csc2=N)CC1 | 110% | 86.8% | 5.44 | 105% | 60.4% | 89.4% | 101% | 103% | 96.1% | 86.3% | 96.7% | 83.5% | 98% | 96% | 95.6% | 107% | 100% | 85.9% | 5.33 | 103% | pKi [5]: 4.46; growth at 10 µM (SNB-19): 103%; growth at 10 µM (HOP-92): 75%; growth at 10 µM (RPMI-8226): 97.3%; growth at 10 µM (OVCAR-3): 102%; growth at 10 µM (COLO 205): 99.8%
